The source of these data is ChEMBL document CHEMBL1123771, “Synthesis and structure-activity relationships of potent new angiotensin converting enzyme inhibitors containing saturated bicyclic amino acids” (J Med Chem, 1987).

Assay [1] addresses T1, Angiotensin-converting enzyme (Rattus norvegicus, UniProt P47820).
T1 sequence (P47820 whole entry): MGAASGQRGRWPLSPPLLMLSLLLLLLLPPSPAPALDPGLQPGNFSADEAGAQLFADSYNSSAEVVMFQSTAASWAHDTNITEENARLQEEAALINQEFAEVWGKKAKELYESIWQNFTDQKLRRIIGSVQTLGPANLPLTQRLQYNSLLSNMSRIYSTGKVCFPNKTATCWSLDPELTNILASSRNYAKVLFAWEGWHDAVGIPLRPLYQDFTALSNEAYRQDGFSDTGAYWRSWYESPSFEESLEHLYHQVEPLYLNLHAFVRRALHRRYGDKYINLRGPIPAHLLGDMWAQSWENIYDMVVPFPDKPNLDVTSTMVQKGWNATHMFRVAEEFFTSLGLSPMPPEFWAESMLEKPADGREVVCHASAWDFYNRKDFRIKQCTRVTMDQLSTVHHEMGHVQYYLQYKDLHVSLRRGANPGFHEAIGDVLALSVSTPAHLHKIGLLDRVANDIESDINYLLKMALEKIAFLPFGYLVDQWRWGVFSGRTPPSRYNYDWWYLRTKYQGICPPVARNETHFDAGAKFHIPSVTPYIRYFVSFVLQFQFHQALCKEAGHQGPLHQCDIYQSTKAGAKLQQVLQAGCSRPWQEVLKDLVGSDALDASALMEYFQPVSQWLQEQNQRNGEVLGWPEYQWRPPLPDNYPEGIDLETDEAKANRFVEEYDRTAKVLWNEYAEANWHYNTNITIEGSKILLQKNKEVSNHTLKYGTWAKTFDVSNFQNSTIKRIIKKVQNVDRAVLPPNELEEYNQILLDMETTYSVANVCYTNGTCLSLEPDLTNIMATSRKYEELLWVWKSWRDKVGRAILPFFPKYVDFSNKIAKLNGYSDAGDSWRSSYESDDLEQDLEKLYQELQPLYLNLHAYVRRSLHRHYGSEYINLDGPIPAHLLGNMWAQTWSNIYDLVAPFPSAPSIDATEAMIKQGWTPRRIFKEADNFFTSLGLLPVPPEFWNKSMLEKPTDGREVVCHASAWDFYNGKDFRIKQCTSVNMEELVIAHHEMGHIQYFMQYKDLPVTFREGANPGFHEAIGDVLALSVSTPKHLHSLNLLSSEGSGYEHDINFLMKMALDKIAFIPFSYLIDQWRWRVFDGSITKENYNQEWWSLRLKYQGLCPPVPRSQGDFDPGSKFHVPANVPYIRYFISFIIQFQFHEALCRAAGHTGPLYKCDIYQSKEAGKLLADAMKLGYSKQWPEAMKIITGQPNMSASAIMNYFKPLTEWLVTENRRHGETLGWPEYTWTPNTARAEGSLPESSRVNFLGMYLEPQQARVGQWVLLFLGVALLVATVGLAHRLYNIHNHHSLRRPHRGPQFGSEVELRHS
Kind of assay: Inhibition of rat Angiotensin I converting enzyme (ACE), using Hip-Gly-Gly as synthetic substrate. In short, it runs like this:
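Radioassay of converting-enzyme activity with Hip-Gly-Gly as substrate; compounds dissolved at 2–5 mg/mL in Me2SO, then diluted to test concentrations in pH 8 buffer (0.05 M Hepes, 0.1 M NaCl, 0.6 M Na2SO4).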

The test system of assay [2] is Rattus norvegicus. Put plainly: Mean aortic base line blood pressure in conscious renal 2-kidney/1-clip goldblatt hypertensive rat at a dose 30 mg/kg administered orally. The format is functional, Artery. The settings on record: route oral.
In assay [3] the test system is Rattus norvegicus. Put plainly: Maximum change in mean aortic blood pressure in conscious renal 2-kidney/1-clip goldblatt hypertensive rat at a dose 30 mg/kg administered orally at 8h; 3 animals tested. The format is functional, Artery. The conditions noted are these: route oral. A digest of the protocol: (§1)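 Male Sprague–Dawley rats made hypertensive at 4 weeks old by silver clip (0.2-mm gap) on left renal artery, contralateral kidney intact; 4–8 weeks development, cannulated (280–320 g), only mean aortic pressure >160 mmHg used. Oral dosing; 1-min running-average aortic pressure and heart rate logged every 30 min; maximum change from base line, mean ± SEM.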

Assay [4] deals with Rattus norvegicus. Kind of assay: Maximum change in mean aortic blood pressure in conscious renal 2-kidney/1-clip goldblatt hypertensive rat at a dose 30 mg/kg administered orally at 6 h; 3 animals tested. The format is functional, Artery. The conditions noted are these: route oral. In short, it runs like this:
as §1

The test system of assay [5] is Rattus norvegicus. Put plainly: Maximum change in mean aortic blood pressure in conscious renal 2-kidney/1-clip goldblatt hypertensive rat at a dose 30 mg/kg administered orally at 5h; 4 animals tested. The format is functional, Artery. The settings on record: route oral. A digest of the protocol: (§2)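 Male Sprague–Dawley rats, 4 weeks old, given a silver clip (0.2-mm gap) on the left renal artery with the other kidney intact. Hypertension developed over 4–8 weeks, then rats (280–320 g) were aortic-cannulated; only those with mean pressure >160 mmHg were used. Oral dosing. One-minute running averages were logged every 30 min. Results are mean ± 1 SEM, from 3–5 rats.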

Assay [6] concerns Rattus norvegicus. Put plainly: Maximum change in mean aortic blood pressure in conscious renal 2-kidney/1-clip goldblatt hypertensive rat at a dose 30 mg/kg administered orally at 8h; 4 animals tested. It is filed as functional, Artery. The settings on record: route oral. A digest of the protocol: as §2
Assay [7] concerns Rattus norvegicus. Kind of assay: Maximum change in mean aortic blood pressure in conscious renal 2-kidney/1-clip goldblatt hypertensive rat at a dose 30 mg/kg administered orally at 6 h; 4 animals tested. The format is functional, Artery. The conditions noted are these: route oral.
The subject of assay [8] is Rattus norvegicus. Put plainly: Mean aortic base line blood pressure in conscious renal 2-kidney/1-clip goldblatt hypertensive rat at a dose 3 mg/kg administered orally. It is filed as functional, Artery. The settings on record: route oral. A digest of the protocol:
as §2

Assay [9] concerns Rattus norvegicus. Put plainly: Maximum change in mean aortic blood pressure in conscious renal 2-kidney/1-clip goldblatt hypertensive rat at a dose 3 mg/kg administered orally at 6 h; 4 animals tested. It is filed as functional, Artery. The settings on record: route oral.

For orientation: IC50 means the concentration that inhibits the measured activity by half. Lower therefore signals greater potency in that assay. Compound `O=C(O)[C@@H]1CCCN1C(=O)CCS` yielded an IC50 in assay [1] of 820 nM. For `CC(CS)C(=O)N1C(=O)CCC1C(=O)O` (stereo unspecified), it took 9.3 nM to reach half-maximal inhibition in assay [1] (IC50). The results for the “Mean aortic blood pressure” value in the assay with Rattus norvegicus [2] and with Rattus norvegicus [3] were 185 mmHg and -48 mmHg, respectively. Consider `CC(=O)SCC(C)C(=O)N1C(=O)C2CCCCC2C1C(=O)O` (stereo unspecified), for which, in assay [1], the concentration for half-maximal inhibition (IC50) was found to be 300 nM.

On to `C1CCC(NC2CCCCC2)CC1.CC(CS)C(=O)N1C(=O)C2CCCCC2C1C(=O)O` (stereo unspecified), for which the entries for the “Mean aortic blood pressure” value with Rattus norvegicus [2] and in the assay on Rattus norvegicus [3] were 192 mmHg and -100 mmHg, respectively. As to `C1CCC(NC2CCCCC2)CC1.O=C(O)C1C2CCCCC2C(=O)N1C(=O)CCS` (stereo unspecified), the “Mean aortic blood pressure” value in the assay on Rattus norvegicus [2] is 205 mmHg; in the assay with Rattus norvegicus [3], -57 mmHg. For the compound `C1CCC(NC2CCCCC2)CC1.O=C(O)C1C2CCCCC2CN1C(=O)CCS` (stereo unspecified), the “Mean aortic blood pressure” value with Rattus norvegicus [2] is listed as 184 mmHg; in the assay on Rattus norvegicus [4] it was -76 mmHg. Take `O=C(O)C1Cc2ccccc2N1C(=O)CCS` (stereo unspecified): in [1], the IC50 came to 140 nM. On the same count and under the same terms, the result for `O=C(O)[C@@H]1CCC(=O)N1C(=O)CCS` reads 960 nM. `C[C@H](N[C@@H](CCc1ccccc1)C(=O)O)C(=O)N1[C@H](C(=O)O)C[C@@H]2CCCC[C@@H]21`: the “Mean aortic blood pressure” value in the assay with Rattus norvegicus [2] is listed as 198 mmHg; with Rattus norvegicus [5] it was -104 mmHg. In turn, `O=C(NC(Cc1ccccc1)C(=O)CCC(=O)N1C(C(=O)O)CC2CCCCC21)c1ccccc1` (stereo unspecified) came in with a half-maximal inhibitory concentration (IC50) in assay [1] of 11 nM. In addition, the “Mean aortic blood pressure” value in the assay on Rattus norvegicus [2] is 169 mmHg; in the assay with Rattus norvegicus [6], -27 mmHg. `CCOC(=O)C(CCc1ccccc1)N1C(=O)C2CC3CCCCC3N2C(=O)C1C` (stereo unspecified): the 50% inhibitory concentration (IC50) in assay [1] was above 100000 nM. The same measure, in the same setting: the result for `O=C1SCCC(=O)N2C1CC1CCCCC12` (stereo unspecified) reads 7 nM. Regarding `CC(CSC(=O)c1ccccc1)C(=O)N1[C@H](C(=O)O)C[C@@H]2CCCC[C@@H]21` (stereo partly specified), in assay [1], inhibition was half-maximal at 540 nM (IC50). In the case of `CC(CS)C(=O)N1CC2CCCCC2C1C(=O)O` (stereo unspecified), the “Mean aortic blood pressure” value was 152 mmHg in the assay with Rattus norvegicus [2] and -50 mmHg in the assay with Rattus norvegicus [7]. In [1], `CCOC(=O)C(CCc1ccccc1)NC(C)C(=O)N1C(=O)CCC1C(=O)O` (stereo unspecified) gave a half-maximal inhibitory concentration (IC50) of 63 nM. `C[C@H](CS)C(=O)N1c2ccccc2C[C@H]1C(=O)O` returned an IC50 in [1] of 3.7 nM. Same read-out and setting: the result for `CC(=O)SCCC(=O)N1[C@H](C(=O)O)C[C@@H]2CCCC[C@@H]21` (stereo in doubt; 8a) reads 560 nM; that for `CC(=O)SCCC(=O)N1[C@H](C(=O)O)C[C@@H]2CCCC[C@@H]21` (stereo in doubt; 8c), 480 nM.

Turning to `O=C(O)[C@@H]1C[C@@H]2CCCC[C@@H]2N1C(=O)CCS` (stereo in doubt; 8d), the IC50 in assay [1] was found to be 6.4 nM.

On to `CC(=O)SCC(C)C(=O)N1[C@H](C(=O)O)C[C@@H]2CCCC[C@@H]21` (stereo in doubt; 9a), for which 160 nM corresponded to half-maximal inhibition in assay [1] (IC50).

With `CC(=O)SCC(C)C(=O)N1[C@H](C(=O)O)C[C@@H]2CCCC[C@@H]21` (stereo in doubt; 9b), the midpoint of inhibition in assay [1], the IC50, lay at 35000 nM. For `CC(CS)C(=O)N1[C@H](C(=O)O)C[C@@H]2CCCC[C@@H]21` (stereo in doubt; 9d), the IC50 in assay [1] was 1100 nM. In the case of `CC(CS)C(=O)N1[C@H](C(=O)O)C[C@@H]2CCCC[C@@H]21` (stereo in doubt; 9f), it took 5.2 nM to reach half-maximal inhibition in assay [1] (IC50). Besides, the “Mean aortic blood pressure” value in the assay with Rattus norvegicus [2] (30 mg/kg) is reported as 193 mmHg; in the assay on Rattus norvegicus [4], -72 mmHg. As for `CCOC(=O)C(CCc1ccccc1)NC(C)C(=O)N1[C@H](C(=O)O)C[C@@H]2CCCC[C@@H]21.Cl` (stereo in doubt; 17a), the “Mean aortic blood pressure” value with Rattus norvegicus [8] is reported as 199 mmHg; in the assay on Rattus norvegicus [9], -87 mmHg.
